Source: ChEMBL document CHEMBL1129630, “Synthesis and structure-activity relationships of retinoid X receptor selective diaryl sulfide analogs of retinoic acid” (J Med Chem, 1996)

Target: T1, Retinoic acid receptor alpha (Mus musculus, UniProt P11416)
T1 sequence (P11416 whole entry): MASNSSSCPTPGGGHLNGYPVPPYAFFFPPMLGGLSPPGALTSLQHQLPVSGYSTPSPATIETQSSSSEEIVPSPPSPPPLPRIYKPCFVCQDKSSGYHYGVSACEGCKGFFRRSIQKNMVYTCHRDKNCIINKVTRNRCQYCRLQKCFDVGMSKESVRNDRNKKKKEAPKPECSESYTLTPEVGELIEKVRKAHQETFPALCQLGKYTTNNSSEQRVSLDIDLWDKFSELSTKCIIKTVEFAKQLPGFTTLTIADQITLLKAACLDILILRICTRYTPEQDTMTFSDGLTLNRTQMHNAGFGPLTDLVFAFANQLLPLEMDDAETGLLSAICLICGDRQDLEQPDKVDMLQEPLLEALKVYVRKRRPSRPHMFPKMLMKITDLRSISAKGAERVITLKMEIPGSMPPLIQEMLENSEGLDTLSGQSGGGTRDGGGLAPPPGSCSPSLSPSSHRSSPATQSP
Test: Dissociation constant for binding to Retinoic acid receptor alpha;NA=not active; call rule not given here
Outline: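 Competitive binding assays against each receptor subtype, with Kd values taken from competition.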

SMILES: Cc1cc2c(cc1Sc1ccc(C(=O)O)cn1)C(C)(C)CCC2(C)C
- Kd: Not Active
